Assay outcomes: PubChem BioAssay, several laboratories
Most compounds without a hit are left out; they make up all but 2.3% or so of the library.
Insulin prom up = insulin promoter activators in MIN6 cells, imaging, high-content screening, mouse beta cells; MIN6 insulin promoter-GFP reporter; stronger effect = higher value; z-score at 5 µM; 0.3% of 190,000 active; AID 1625, 2009;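 active = z-score above 3 at 5 µM with at least 500 cells counted in the well; inconclusive = wells under 500 cells, flagged as cytotoxic or low count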
ABCG2 inh = ABCG2 efflux pump inhibitors, primary screen, multiplex with ABCB1, IgMXP3 cells, flow cytometry; Broad substrate specificity ATP-binding cassette transporter ABCG2 (Homo sapiens), Q9UNQ0; JC-1 efflux; inhibition, % at 6.6 µM; 0.1% of 190,000 active;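 active = inhibition above 80%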;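 note: 0% = DMSO and 100% = nicardipine control wells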
Target sequence (Q9UNQ0 whole entry, looked up): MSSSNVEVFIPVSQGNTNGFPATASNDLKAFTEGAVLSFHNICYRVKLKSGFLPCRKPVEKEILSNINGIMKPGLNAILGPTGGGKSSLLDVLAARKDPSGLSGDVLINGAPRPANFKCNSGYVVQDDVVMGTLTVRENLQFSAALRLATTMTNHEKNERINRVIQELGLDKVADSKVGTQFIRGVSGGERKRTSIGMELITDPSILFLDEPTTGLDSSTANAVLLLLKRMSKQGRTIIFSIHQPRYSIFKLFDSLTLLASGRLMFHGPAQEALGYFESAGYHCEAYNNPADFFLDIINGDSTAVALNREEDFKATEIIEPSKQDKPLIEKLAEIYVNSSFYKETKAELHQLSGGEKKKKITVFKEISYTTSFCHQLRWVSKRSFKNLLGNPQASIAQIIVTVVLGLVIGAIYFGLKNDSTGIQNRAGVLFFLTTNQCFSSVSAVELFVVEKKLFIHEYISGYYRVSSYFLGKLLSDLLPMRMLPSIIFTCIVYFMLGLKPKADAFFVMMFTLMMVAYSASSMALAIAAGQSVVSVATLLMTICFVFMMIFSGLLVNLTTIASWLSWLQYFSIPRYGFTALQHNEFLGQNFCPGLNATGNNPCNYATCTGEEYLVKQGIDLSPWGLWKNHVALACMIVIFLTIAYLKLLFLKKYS
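Measure – % inhibition of efflux relative to nicardipine and DMSO · Test system – ABCG2 IgMXP3 and barcoded ABCB1 CCRF-Adr cell mix · Control set – nicardipine as high control, DMSO as low control · Compound – one concentration, 6.6 µM final · Signal – flow cytometry of retained JC-1 fluorescence · Timing – 10 min exposure at 25 °C with rotation, no wash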
Autophagy mod = autophagy modulators in MEF cells, primary screen, imaging, high-content, MEF GFP-LC3; MEF GFP-LC3 puncta imaging; test concentration mostly 10 µM; calls only at 10 µM (by protocol); 0.98% of 190,000 active;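 active = percentage of spot-positive cells more than 3 SD above its plate mean, without a fluorescence outlier flag or 80% toxicity; inconclusive = no clear call, values can overlap the other calls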;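 note: spot-positive cell cutoff set from DMSO-treated cells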
ABCB1 inh = ABCB1 efflux pump inhibitors, primary screen, cell-based, multiplex, flow cytometry, ABCG2 counter-screen. ATP-dependent translocase ABCB1 (Homo sapiens), P08183. CCRF-Adr cells, JC-1 efflux. inhibition, % at 6.6 µM. 0.067% of 190,000 active. AID 1326, 2008; in the data active = inhibition above about 40%;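 note: 0% = vehicle and 100% = reference inhibitor; higher value means more JC-1 retained so stronger ABCB1 efflux block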
ROMK mod = ROMK potassium channel modulators, primary screen, cell-based, thallium flux, MLSMR library | 2% of 130,000 active | B-score at 10 µM | Tet-inducible ROMK, thallium flux fluorescence; actives lie on both sides;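 active = signal ratio slope over the read window, or its plate-corrected B-score, at least 3 SD from the plate mean, either direction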;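 note: B-score of the F/F0 ratio slope over 7 to 12 s after thallium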
SDO1 yeast rescue = growth rescue of sdo1-depleted yeast, primary screen, S. cerevisiae, bone marrow failure model; S. cerevisiae sdo1-depleted JHY4D growth rescue, OD600 30 h; stronger effect = higher value; pdr5 snq2 efflux-pump mutant strain; z-score at 10 µM; 0.21% of 140,000 active;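 active = z-score above 3 at both the 24 hr and the 30 hr optical density reads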;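 note: z-score against mean and SD of all compound wells on the same plate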
ROMK retest = ROMK channel modulator hit retest, confirmation, cell-based, thallium flux, duplicate, resupplied hits; shares compounds with ROMK mod; fluorescence ratio; stronger effect = lower value; normalized thallium flux (F/F0 slope) at 10 µM; 54% of 3,000 active;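 active = Flux at 10 µM at least 3 SD below or above vehicle control mean in one or both replicates; inconclusive = no clear call, values can overlap the other calls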
* = called active by the depositor; i = inactive; u = inconclusive; x = not tested or not shown.

SMILES	Insulin prom up	ABCG2 inh	Autophagy mod	ABCB1 inh	ROMK mod	SDO1 yeast rescue	ROMK retest
C/C(=C\c1ccc(N(C)C)cc1)[N+](=O)[O-]	-1.2	12	i	0	-3.7*	-0.82	0.051*
NC(=O)c1cn(C2OC(CO)C(O)C2O)c2ncnc(N)c12 (stereo not given)	x	1	i	0	4*	1.2	0.092
O=C(O)CN1C(=O)CN=C(c2ccccn2)c2cc(Cl)ccc21	-0.21	x	x	x	x	x	x
CN(C)c1ccc(/C=C/[N+](=O)[O-])cc1	0.13	3	i	1	-4.1*	-2	0.037*
O=C(c1ccc2c(c1)ncn2C1CCCCC1)N1CCC2(CC1)OCCO2	-0.19	16	i	1	2.4*	0.39	0.088
CCC(=NCc1ccco1)c1c(O)n(C2CCCCC2)c(=O)[nH]c1=O	-1.1	0	i	-2	-4*	-1.4	0.054*
CCOP(=O)(OCC)C(NC(=O)CC(C)C)C(Cl)(Cl)Cl (stereo not given)	0.84	-2	i	0	0.31	x	x
CNC(=O)Nc1ccc(C(=O)N/N=C\C23CC[C@@H](O)CC2(O)CC[C@@H]2[C@@H]3CCC3(C)C(C4=CC(=O)OC4)CCC23O)cc1 (stereo not given in full)	-0.39	x	x	x	x	x	u
CCNC(=O)[C@H]1O[C@@H](n2cnc3c(N)ncnc32)[C@H](O)[C@@H]1O	0.18	0	x	x	x	x	x
CCC(CO)NC(=O)C1C=C2c3cccc4[nH]cc(c34)CC2N(C)C1 (stereo not given)	-0.13	x	x	x	x	x	x
Cc1[nH]c2c(C(F)(F)F)cccc2c1CCN	0.99	0	i	0	-0.88	0.18	x
COc1cccc(C(=O)N2CCC3(CC2)OCCO3)c1	-0.24	x	x	x	0.33	x	x
CN1c2ccc([N+](=O)[O-])cc2CC2(C(=O)NC(=O)N(c3ccc(Br)cc3)C2=O)C1c1ccccc1 (stereo not given)	-0.82	-2	i	0	x	0.36	0.072
CN1C(=O)C(=Cc2ccc(Sc3ccccc3)o2)C(=O)N(C)C1=O	-0.33	-5	i	0	-5.6*	x	0.056*
CC1CCC(C(C)C)C(OC(=O)Cn2c(COc3ccccc3)[n+](C)c3ccccc32)C1 (stereo not given)	u	x	x	x	-8.8*	x	0.037*
O=C1NC(=O)N(c2ccc3c(c2)OCO3)C(=O)/C1=C/c1ccc(N2CCCC2)o1	x	7	i	1	x	1.6	x
CCCC[N+]12CCC(CC1)C(Cc1ccccc1)C2 (stereo not given)	-0.24	x	x	x	x	x	x
CC(ON1CC1(C(F)(F)F)C(F)(F)F)(C(N)=O)C(N)=O (stereo not given)	0.14	0	i	0	0.75	0.77	x
COc1ccn(C)c(=O)c1C#N	-0.58	4	i	1	x	x	x
COc1ccccc1CCNC1CCC(C(C)(C)C)CC1 (stereo not given)	-0.23	11	i	5	-5.8*	-1.1	0.059*
CC12CC[C@H]3[C@@H](CCC4(O)C[C@H](O)CCC34/C=N/NC(=O)Cc3ccccc3)C1(O)CCC2C1=CC(=O)OC1 (stereo not given in full)	0.15	x	x	x	x	x	0.085
O=C1NC(=O)C(=Cc2ccc(Sc3ccccc3)o2)C(=O)N1	0.41	x	x	x	x	x	x
N#CC[N+]1(CCCNP2(=O)C=C(c3ccccc3)OC(c3ccccc3)=C2)CCOCC1	0.22	1	i	1	0.039	x	x
CCCCC1C(=O)NC(=S)NC1=O	0.43	-1	i	0	-0.57	0.33	x
CC1(C)C[C@H]2C=C(C=O)[C@]3(C=O)C[C@]3(C)[C@H]2C1	u	1	i	0	-9.9*	-2.6	0.05*
SMILES	Insulin prom up	ABCG2 inh	Autophagy mod	ABCB1 inh	ROMK mod	SDO1 yeast rescue	ROMK retest
CCOc1ccc(N2C(=O)NC(=O)/C(=C\c3ccc(N4CCCCC4)o3)C2=O)cc1	2.4	2	i	0	x	0.06	0.044*
c1ccc2c(c1)Sc1ccccc1N2CC1CN2CCC1CC2 (stereo not given)	-0.09	x	x	x	x	x	0.04*
COC(=O)C1C=C2c3cccc4[nH]cc(c34)CC2N(C)C1 (stereo not given)	-0.24	x	x	x	x	x	0.054*
CN(C)c1ccc(C(=O)c2ccc(N(C)C)cc2)cc1	-1	63	i	2	1.9	-0.51	x
CC1(C)CSC(=NCc2ccccc2)N1	-0.8	6	i	1	-0.44	x	x
OC(c1cccc(Cl)c1)(c1cccc(Cl)c1)C1CN2CCC1CC2 (stereo not given)	-0.3	1	i	1	-4.5*	x	0.052*
O=c1[nH]c(=S)n(-c2ccc(Cl)cc2)c(O)c1/C=N/N1CCOCC1	0.21	x	x	x	x	x	x
COC(=O)c1ccc(NC(=O)CSc2nc3ccc(N4C(=O)C5C6C=CC(C6)C5C4=O)cc3s2)cc1 (stereo not given)	x	0	i	0	x	-0.37	x
Cc1ccc(-n2cc(CNC(C)Cc3cnccn3)c(-c3cccc(C)c3)n2)cc1 (stereo not given)	0.36	13	i	4	-3.6*	x	0.06*
CCN(CC)c1ccc(CNCCc2ccccc2F)cc1	-0.13	8	i	1	-0.044	x	x
Cc1cccc(N2C(=O)NC(=O)/C(=C\C=C\c3ccco3)C2=O)c1	0.28	x	x	x	-14*	x	0.046*
CC12CN3CCN(CC(C3)C1O)C2 (stereo not given)	1.2	1	i	0	x	1.4	0.077
CC(=O)N(C1=NCCCS1)c1ccccc1Cl	2.4	6	i	1	-0.77	x	x
Cc1ccccc1NC(=O)NCCN1CC1	x	x	x	x	-1.4	x	x
O=C(/C=C/c1c[nH]c2ccccc12)c1c(O)n(CCc2ccccc2)c(=O)[nH]c1=O	x	x	x	x	x	x	0.04*
Cc1c(CCN)ccc2c1[nH]c1ccccc12	-1.1	x	x	x	-3.2*	x	0.066*
Cc1cc(OC(=O)N(C)C)nc(-c2ccc(C)c(Cl)c2)n1	-0.2	x	x	x	-0.13	x	x
CCOC(=O)[C@]1(C#N)[C@@H]2C=CC(C(C)=O)=CN2[C@@H](C(N)=O)[C@@H]1c1ccsc1	0.47	1	i	0	-3.6*	0.11	0.049*
O=C(COc1ccc(Cl)cc1)N1CCN(Cc2ccc([N+](=O)[O-])cc2)CC1	-0.26	6	i	2	-6.5*	x	0.049*
CN1C[C@@H]2C[C@@H](c3cccn3-c3ccccn3)N3CCC[C@@]23C1=O	0.28	11	i	2	-0.4	x	x
